The structures appear in SMILES notation. ≈ marks a conversion by molar mass, not a printed value.

In this assay the test system is Vaccinia virus. In words: Minimum inhibitory concentration (MIC) required to reduce vaccinia virus induced cytopathogenicity in primary rabbit kidney cell cultures. The class given is functional. As to conditions: Orthopoxvirus vaccinia. The gist of the method: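 Primary rabbit kidney cell cultures were infected with virus and treated with compound. The MIC is the concentration that reduces virus-induced cytopathogenicity by 50%. Cytotoxicity was scored as microscopically visible alteration of normal cell morphology, with 400 μg/mL the highest concentration tested.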
On the technique in general: Cytopathic effects are the visible damage that an infection or toxin causes in cultured cells.

As to `O=c1[nH]c(=O)n([C@@H]2C[C@H](CO)[C@@H](O)C2)cc1I`, the MIC50 was 20 µg/mL (≈ 56.8 µM). In the case of `Nc1nc(=O)n(C2CC(O)C(CO)C2)cc1/C=C/Br` (configuration not stated) it was over 200 µg/mL.

`O=c1[nH]c(=O)n(C2CC(O)C(CO)C2)cc1/C=C/I` (configuration not stated): the MIC50 was 300 µg/mL (≈ 793 µM). In turn, `NC1NC(=O)N([C@H]2C[C@H](O)[C@@H](CO)O2)C=C1/C=C/Br` (some centres not stated) showed an MIC50 of 200 µg/mL (≈ 598 µM).

As for `O=c1[nH]c(=O)n([C@H]2C[C@H](O)[C@@H](CO)O2)cc1/C=C/I`, the MIC50 amounted to 7 µg/mL (≈ 18.4 µM). Regarding `O=c1[nH]c(=O)n([C@H]2C[C@H](O)[C@@H](CO)O2)cc1I` [IDOXURIDINE], the MIC50 came to 0.2 µg/mL (≈ 0.565 µM). `O=c1[nH]c(=O)n([C@H]2C[C@@H](CO)[C@H](O)C2)cc1/C=C/Br` showed an MIC50 of 300 µg/mL (≈ 906 µM).

These data come from ChEMBL document CHEMBL1123080, “Synthesis and antiviral activity of the carbocyclic analogues of (E)-5-(2-halovinyl)-2'-deoxyuridines and (E)-5-(2-halovinyl)-2'-deoxycytidines” (1985).
